Laboratory results published in ChEMBL document CHEMBL4699431, “Design and synthesis of substituted (1-(benzyl)-1H-1,2,3-triazol-4-yl)(piperazin-1-yl)methanone conjugates: study on their apoptosis inducing ability and tubulin polymerization inhibition” (RSC Med Chem, 2020).
Calls of active or inactive are those of the source. The rule behind the calls is not given here.

Key:
Tubulin (Homo sapiens) = Tubulin (Homo sapiens) (UniProt P68371+Q9H4B7+P0DPH7+P68366+Q13509+Q71U36+P04350+Q3ZCM7+P07437+P68363+Q9BQE3+Q6PEY2+Q13885+Q9BVA1+Q9BUF5); test: Inhibition of tubulin (unknown origin) polymerization by cell free in vitro assay; assay type: protein-complex assay
BT-474 [1] = test: Induction of apoptosis in human BT-474 cells assessed as chromatin condensation incubated for 48 hrs by acridine orange/ethidium bromide double staining-based fluorescence microscopic analysis; assay type: functional, cell-based; conditions: dose microM 0.5-2.5, time 48.0 hrs
In short: (§1)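 Plated at 5×10^4 cells/well, treated after 24 h and held 48 h at 37 °C, 5% CO₂. Acridine orange and ethidium bromide (10 µg/mL each) added in equal volumes, then cells viewed by fluorescence microscopy at 200x.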

BT-474 [2] = test: Cell cycle arrest in human BT-474 cells assessed as increase in accumulation in G2/M phase at 1 uM by propidium iodide staining based flow cytometry(reference value: 19.35%); assay type: functional
In short: (§2)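 Seeded at 1 x 10⁵ cells/well, after 24 h serum-starved 6 h to synchronize, then returned to FBS-containing medium and treated at 0.5, 1 and 2.5 μM. Harvested cells were PBS-washed, fixed in ice-cold 70% ethanol, stained with propidium iodide (50 μg/mL) plus RNase A for 20 min at 37 °C in the dark. About 10,000 events analysed by flow cytometry.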

BT-474 [3] = test: Induction of mitochondrial membrane potential loss in human BT-474 cells assessed as depolarized cell population (P2) at 1 uM incubated for 48 hrs by JC1 staining based flow cytometry (reference value: 0.48 %); assay type: functional
In short: (§3)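 Cells (1x10⁶/mL) adhered overnight, then exposed to 0.5, 1 and 2.5 μM for 48 h. Collected, PBS-washed, incubated with JC-1 dye (1 μM) for 30 min at 37 °C, washed twice, trypsinized, centrifuged and read by flow cytometry.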

BT-474 [4] = test: Induction of morphological changes in human BT-474 cells assessed reduction in number of viable cells incubated for 48 hrs by phase-contrast microscope method; assay type: functional, cell-based; conditions: dose microM 0.5-2.5, time 48.0 hrs
In short: (§4)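 Plated at 5×10^4 cells/well, dosed after 24 h at 0.5, 1 and 2.5 μM. After 48 h, morphology was examined and photographed under phase-contrast microscopy.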

BT-474 [5] = test: Cell cycle arrest in human BT-474 cells assessed as increase in accumulation in G1 phase at 2.5 uM by propidium iodide staining based flow cytometry(reference value: 4.06%); assay type: functional; in short: as §2
NCI-H460 = test: Cytotoxicity against human NCI-H460 cells assessed as reduction in cell viability incubated for 48 hrs by MTT assay; assay type: functional, cell-based; conditions: NCI-H460, 48 h
In short: (§5)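 Cells plated at 3000-4500 per well and treated after 24 h. DMSO stocks (20 mM) were diluted in medium to final DMSO <0.1%, twofold series […], 48 h. MTT (0.5 mg/mL) was added for 4 h, formazan dissolved in DMSO, absorbance read at 570 nm.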

BT-474 [6] = test: Cell cycle arrest in human BT-474 cells assessed as increase in accumulation in S phase at 0.5 uM by propidium iodide staining based flow cytometry(reference value: 2.22%); assay type: functional; in short: as §2
BT-474 [7] = test: Induction of apoptosis in human BT-474 cells assessed as chromatin damage at 0.5 to 2.5 uM incubated for 24 hrs by DAPI staining based DAPI staining based confocal microscopic analysis; assay type: functional, cell-based; conditions: dose microM 0.5-2.5, time 24.0 hrs
BT-474 [8] = test: Induction of apoptosis in human BT-474 cells assessed as chromatin condensation at 0.5 to 2.5 uM incubated for 24 hrs by DAPI staining based DAPI staining based confocal microscopic analysis; assay type: functional, cell-based; conditions: dose microM 0.5-2.5, time 24.0 hrs
MCF7 = test: Cytotoxicity against human MCF-7 cells assessed as reduction in cell viability incubated for 48 hrs by MTT assay; assay type: functional, cell-based; conditions: MCF7, 48 h; in short: as §5
HaCaT = test: Cytotoxicity against human HaCaT cells assessed as reduction in cell viability incubated for 48 hrs by MTT assay; assay type: functional, cell-based; in short: as §5
HeLa = test: Cytotoxicity against human HeLa cells assessed as reduction in cell viability incubated for 48 hrs by MTT assay; assay type: functional, cell-based; in short: as §5
BT-474 [9] = test: Induction of apoptosis in human BT-474 cells assessed as non-uniform distribution of chromatin incubated for 48 hrs by acridine orange/ethidium bromide double staining-based fluorescence microscopic analysis; assay type: functional, cell-based; conditions: dose microM 0.5-2.5, time 48.0 hrs; in short: as §1
BT-474 [10] = test: Cell cycle arrest in human BT-474 cells assessed as increase in accumulation in G2/M phase at 0.5 uM by propidium iodide staining based flow cytometry(reference value: 19.35%); assay type: functional; in short: as §2
BT-474 [11] = test: Inhibition of clonogenicity in human BT-474 cells assessed as reduction in colony formation measured after 7 days by crystal violet staining; assay type: functional, cell-based; conditions: dose microM 0.5-2.5, time 7.0 day
In short: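 100 cells/well in 6-well plates; after overnight attachment, treated 12 h, then grown in fresh medium at 37 °C, 5% CO₂ with medium changed every 2 days. Colonies fixed and stained with 1% crystal violet in methanol for 3 h, counted by imaging, expressed as percent of untreated control.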

BT-474 [12] = test: Cell cycle arrest in human BT-474 cells assessed as increase in accumulation in G1 phase at 0.5 uM by propidium iodide staining based flow cytometry(reference value: 4.06%); assay type: functional; in short: as §2
BT-474 [13] = test: Cell cycle arrest in human BT-474 cells assessed as decrease in G0/G1 accumulation in phase at 2.5 uM by propidium iodide staining based flow cytometry(reference value: 60.53%); assay type: functional; parameters: scale not given: the % may be the effect or the level left; in short: as §2
BT-474 [14] = test: Induction of mitochondrial membrane potential loss in human BT-474 cells assessed as depolarized cell population (P1) at 0.5 uM incubated for 48 hrs by JC1 staining based flow cytometry (reference value: 98.09 %); assay type: functional; in short: as §3
BT-474 [15] = test: Induction of morphological changes in human BT-474 cells assessed as […] incubated for 48 hrs by phase-contrast microscope method; assay type: functional, cell-based; conditions: dose microM 0.5-2.5, time 48.0 hrs; in short: as §4
BT-474 [16] = test: Induction of mitochondrial membrane potential loss in human BT-474 cells assessed as depolarized cell population (P2) at 0.5 uM incubated for 48 hrs by JC1 staining based flow cytometry (reference value: 0.48 %); assay type: functional; in short: as §3
BT-474 [17] = test: Induction of morphological changes in human BT-474 cells assessed as cell shrinkage incubated for 48 hrs by phase-contrast microscope method; assay type: functional, cell-based; conditions: dose microM 0.5-2.5, time 48.0 hrs; in short: as §4
BT-474 [18] = test: Cytotoxicity against human BT-474 cells assessed as reduction in cell viability incubated for 48 hrs by MTT assay; assay type: functional, cell-based; conditions: BT-474, 48 h; in short: as §5
BT-474 [19] = test: Induction of apoptosis in human BT-474 cells assessed as membrane bleeding incubated for 48 hrs by acridine orange/ethidium bromide double staining-based fluorescence microscopic analysis; assay type: functional, cell-based; conditions: dose microM 0.5-2.5, time 48.0 hrs; in short: as §1
BT-474 [20] = test: Cell cycle arrest in human BT-474 cells assessed as decrease in G0/G1 accumulation in phase at 1 uM by propidium iodide staining based flow cytometry(reference value: 60.53%); assay type: functional; parameters: scale not given: the % may be the effect or the level left; in short: as §2
BT-474 [21] = test: Cell cycle arrest in human BT-474 cells assessed as increase in accumulation in S phase at 1 uM by propidium iodide staining based flow cytometry(reference value: 2.22%); assay type: functional; in short: as §2
BT-474 [22] = test: Induction of mitochondrial membrane potential loss in human BT-474 cells assessed as depolarized cell population (P1) at 2.5 uM incubated for 48 hrs by JC1 staining based flow cytometry (reference value: 98.09 %); assay type: functional; in short: as §3
BT-474 [23] = test: Induction of morphological changes in human BT-474 cells assessed as loss of cell-cell adhesion incubated for 48 hrs by phase-contrast microscope method; assay type: functional, cell-based; conditions: dose microM 0.5-2.5, time 48.0 hrs; in short: as §4

O=C(c1cn(Cc2cccc(Oc3ccccc3)c2)nn1)N1CCN(S(=O)(=O)c2ccc(Br)cc2)CC1
inhibition (Tubulin (Homo sapiens)): Active | Activity (BT-474 [1]): Dose-dependent effect | Activity (BT-474 [2]): 62.72% | Activity (BT-474 [3]): 61.44% | Activity (BT-474 [4]): Active | Activity (BT-474 [5]): 11.3% | IC50 (NCI-H460): 4880 nM | Activity (BT-474 [6]): 7.02% | Activity (BT-474 [7]): Active | Activity (BT-474 [8]): Active | IC50 (MCF7): 2340 nM | IC50 (HaCaT): 3680 nM | IC50 (HeLa): 1020 nM | Activity (BT-474 [9]): Dose-dependent effect | Activity (BT-474 [10]): 58.93% | inhibition (BT-474 [11]): Dose-dependent effect | Activity (BT-474 [12]): 11% | Activity (BT-474 [13]): 9.09% | Activity (BT-474 [14]): 50.26% | Activity (BT-474 [15]): Active | Activity (BT-474 [16]): 50.48% | Activity (BT-474 [17]): Active | IC50 (BT-474 [18]): 990 nM | Activity (BT-474 [19]): Dose-dependent effect | Activity (BT-474 [20]): 9.64% | Activity (BT-474 [21]): 5.85% | Activity (BT-474 [22]): 10.81% | Activity (BT-474 [23]): Active
